Source: paper PMC7900901 (SLAS discovery : advancing life sciences R & D, 2017)
Entries after “also recorded” stand apart in the source; their conditions may differ. Like-named read-outs stand apart in the source and are kept apart here. Values belong to the compound of their own block, whether it stands above or below them.

Tests used:
Assay type in all cases: biochemical
human TDP1 [1] = target: T1, human TDP1 (Homo sapiens, UniProt Q9NUW8); test: Continuous FRET assay, IC50 determination of inhibitors of TDP1
T1 sequence (Q9NUW8 whole entry): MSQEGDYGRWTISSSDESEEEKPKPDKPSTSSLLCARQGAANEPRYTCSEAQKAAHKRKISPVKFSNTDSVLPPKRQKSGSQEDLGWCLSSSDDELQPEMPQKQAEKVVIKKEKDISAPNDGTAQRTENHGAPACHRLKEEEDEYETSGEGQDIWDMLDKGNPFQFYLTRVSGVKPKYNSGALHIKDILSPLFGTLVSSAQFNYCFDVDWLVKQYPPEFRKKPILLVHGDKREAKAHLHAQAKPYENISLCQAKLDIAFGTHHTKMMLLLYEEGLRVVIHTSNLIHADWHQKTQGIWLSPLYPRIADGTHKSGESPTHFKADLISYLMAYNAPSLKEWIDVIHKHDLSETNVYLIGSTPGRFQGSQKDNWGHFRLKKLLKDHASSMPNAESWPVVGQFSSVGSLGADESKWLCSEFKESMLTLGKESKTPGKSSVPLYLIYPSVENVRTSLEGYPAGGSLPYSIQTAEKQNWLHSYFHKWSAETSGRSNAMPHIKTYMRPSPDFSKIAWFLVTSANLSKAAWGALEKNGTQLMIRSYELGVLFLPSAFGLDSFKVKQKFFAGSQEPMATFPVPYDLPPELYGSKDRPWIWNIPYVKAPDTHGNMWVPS

human TDP1 [2] = target: T1, human TDP1; test: Reversibility of inhibition by preincubation and rapid dilution; conditions: for Reversibility of inhibition: preincubation at 10X IC50 for 1 h, 100-fold dilution; for Recovery of the uninhibited control rate: after preincubation with compound for 1 h, rapid dilution
human TDP1 [3] = target: T1, human TDP1; test: Mechanism of inhibition, substrate/inhibitor matrix
In short: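 Full-length TDP1 was preincubated with test compound on ice for 1 h. Then eosin/TAMRA FRET substrate was added, […] twofold dilutions from 2.25 to 0.035 μM, with three inhibitor levels plus a no-inhibitor control. Final TDP1 was 500 pM in PBS pH 8.0 buffer. Eosin fluorescence (ex 525/em 545 nm) was read over about 1 h at 28 °C. Rate versus substrate data were fitted to competitive, noncompetitive (pure and mixed) and uncompetitive models, with the best fit chosen by Akaike's Information Criterion.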

[4] = 500 pM TDP1, 1.5 μM FRET substrate, 1 h preincubation

Structure (SMILES): O=C(O)C1=CC(=C(c2ccc(O)c(C(=O)O)c2)c2ccc(O)c(C(=O)O)c2)C=CC1=O [Aurintricarboxylic acid, reference compound]
Recovery of the uninhibited control rate (human TDP1 [2]): 90%

Structure (SMILES): CC(=O)Oc1ccc2ccc(=O)oc2c1OC(C)=O [Daphnetin diacetate]
IC50 (human TDP1 [1]): 1.1 ± 0.2 µM

Structure (SMILES): CC(C)=CCC12OC1(O)C(=O)c1c(O)cccc1C2=O (centres unmarked) [2,3-epoxy-8-hydroxy-lapachol]
Recovery of the uninhibited control rate (human TDP1 [2]): 90%
Reversibility of inhibition (human TDP1 [2]): fully reversible
Mechanism of inhibition (human TDP1 [3]; inhibitor at 0, 6.6, 20 and 60 μM, Akaike's Information Criterion): mixed-type noncompetitive mechanism
Ki (human TDP1 [3]; read-out: Kie (inhibition constant for TDP1 alone), mixed noncompetitive model): 40.9 ± 14.1 µM

Structure (SMILES): C[C@@]12CCCc3coc(c31)C(=O)c1cc3c(cc12)C(=O)C=CC3=O [Xestoquinone]
IC50 (human TDP1 [1]): 93 ± 1.1 µM

Structure (SMILES): COC[C@H]1OC(=O)c2coc3c2[C@@]1(C)C1=C(C3=O)[C@@H]2CCC(=O)[C@@]2(C)C[C@H]1OC(C)=O [wortmannin, reference compound]
Inhibition of TDP1 (human TDP1 [1]; concentrations up to 500 μM): unable to inhibit TDP1; also recorded: did not inhibit TDP1

Continued, in another order:

IC50 (human TDP1 [1]; [4]): 26 ± 1 µM
Reversibility of inhibition (human TDP1 [2]; listed as Halenoquinone): irreversible inhibition
Structure (SMILES): C[C@@]12CCC(=O)c3coc(c31)C(=O)c1cc3c(cc12)C(=O)C=CC3=O [Halenaquinone]
Reversibility of inhibition (human TDP1 [2]): irreversibly inhibited TDP1; also recorded: irreversibly inhibiting TDP1

IC50 (human TDP1 [1]): 52 ± 1 µM
Structure (SMILES): C[C@H](O)C#CC#CC#CC#CCCCCCCCC(=O)O [Minquartynoic acid]

IC50 (human TDP1 [1]; [4]): 24 ± 1.1 µM
Structure (SMILES): C[C@@]12CCC(=O)c3coc(c31)C(=O)c1cc3c(O)ccc(OS(=O)(=O)O)c3cc12.[Na+] [Halenaquinol sulfate]
Reversibility of inhibition (human TDP1 [2]): irreversibly inhibited TDP1; also recorded: irreversibly inhibiting TDP1
